Laboratory results from paper PMC10639087 (Science signaling, 2023).

Assays:
[1] = biological target: T1, JPT2 (Jupiter microtubule-associated homolog 2) (Homo sapiens, UniProt Q9H910); assay: biolayer interferometry, biotinylated protein on streptavidin sensor; type: binding
T1 sequence (Q9H910 1-190): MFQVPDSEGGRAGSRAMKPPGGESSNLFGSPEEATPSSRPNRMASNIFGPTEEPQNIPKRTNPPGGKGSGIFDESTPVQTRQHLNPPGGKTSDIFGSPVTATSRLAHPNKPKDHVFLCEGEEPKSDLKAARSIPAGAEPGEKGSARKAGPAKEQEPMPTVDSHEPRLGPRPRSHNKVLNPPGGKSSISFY
Procedure, shortened: (§1)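 Recombinant human protein, expressed in E. coli BL21 Star (DE3) as an N-terminal 6xHis-GST-TEV fusion, was biotinylated (NHS-LC-biotin) and moved into 110 mM KCl, 10 mM NaCl, 20 mM Hepes pH 7.2 with 1% BSA. SAX sensors were equilibrated 30 s, loaded with 70 nM bait for 15 s, and re-equilibrated 60 s. They were exposed to NAADP (1:2 serial dilutions, 500 to 15.6 nM), then dissociated 210 to 300 s.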

[2] = biological target: T1, JPT2 (Jupiter microtubule-associated homolog 2); assay: […]-NAADP displacement, PVDF filter binding
[3] = biological target: T2, LSM12 (like-Sm protein 12) (Homo sapiens, UniProt Q3MHD2); assay: […]-NAADP displacement, PVDF filter binding
T2 sequence (Q3MHD2 whole entry): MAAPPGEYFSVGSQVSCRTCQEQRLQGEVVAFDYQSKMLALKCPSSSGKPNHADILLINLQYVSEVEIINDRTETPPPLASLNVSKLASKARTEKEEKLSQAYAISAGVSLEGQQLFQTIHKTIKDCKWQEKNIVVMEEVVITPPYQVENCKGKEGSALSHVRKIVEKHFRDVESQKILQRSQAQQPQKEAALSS

[4] = biological target: T2, LSM12 (like-Sm protein 12); assay: biolayer interferometry, biotinylated protein on streptavidin sensor; type: binding
Procedure, shortened: as §1

Row | Compound | Kd [1] [nM] | IC50 [2] [nM] | IC50 [3] [nM] | Kd [4] [nM]
1 | Nc1ncnc2c1ncn2[C@@H]1O[C@H](COP(=O)(O)OP(=O)(O)OC[C@H]2O[C@@H]([n+]3cccc(C(=O)O)c3)[C@H](O)[C@@H]2O)[C@@H](O)[C@H]1OP(=O)(O)O [NAADP] | 5.71 ± 1.8 | 1.09 ± 0.1 | 0.703 ± 0.1 | 2.03 ± 0.41
2 | NC(=O)c1ccc[n+]([C@@H]2O[C@H](COP(=O)(O)OP(=O)(O)OC[C@H]3O[C@@H](n4cnc5c(N)ncnc54)[C@H](OP(=O)(O)O)[C@@H]3O)[C@@H](O)[C@H]2O)c1 [NADP] | 52.9 ± 8.6 | 15.9 ± 4 | 40.3 ± 25 | 126 ± 35.6
